How the values were obtained:
[1] = Inhibition of SRPK1/2 in human HeLa cells lysate at 10 uM pre incubated for 15 mins followed by ADP acyl phosphate probe addition and measured after 10 mins by LC-MS/MS analysis relative to control; conditions: 25 min, condition cancer
Insulin receptor = Insulin receptor (Homo sapiens, UniProt P06213); assay: Inhibition of INSR in human HeLa cells lysate at 10 uM pre incubated for 15 mins followed by ADP acyl phosphate probe addition and measured after 10 mins by LC-MS/MS analysis relative to control; format: subcellular; conditions: time 25.0 min
[2] = biological target: Epidermal growth factor receptor (Homo sapiens, UniProt P00533); assay: Inhibition of EGFR in human HeLa cells lysate pre incubated for 15 mins followed by ATP acyl phosphate probe addition and measured after 10 mins by LC-MS/MS analysis; format: subcellular
[3] = biological target: Ribosomal protein S6 kinase beta-2 (Homo sapiens, UniProt Q9UBS0); assay: Inhibition of P70S6KB in human HeLa cells lysate at 2 uM pre incubated for 15 mins followed by ATP acyl phosphate probe addition and measured after 10 mins by LC-MS/MS analysis relative to control; format: subcellular; conditions: time 25.0 min
[4] = biological target: Cyclin-dependent kinase 9 (Homo sapiens, UniProt P50750); assay: Inhibition of CDK9 in human HeLa cells lysate at 2 uM pre incubated for 15 mins followed by ATP acyl phosphate probe addition and measured after 10 mins by LC-MS/MS analysis relative to control; format: subcellular; conditions: time 25.0 min
Procedure, shortened: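 KiNativ profiling in HeLa lysate (5 mg/mL total protein). Lysate incubated 15 min with inhibitor at 50, 10, 2, 0.8 or 0 μM. ATP or ADP acylphosphate probe then added (5 μM final) and reacted 10 min. Reaction stopped with urea and analysed by targeted MS, using up to four fragment ions per kinase peptide-probe conjugate. % inhibition taken against untreated lysate. Run in duplicate.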

[5] = biological target: Serine/threonine-protein kinase ULK3 (Homo sapiens, UniProt Q6PHR2); assay: Inhibition of ULK3 in human HeLa cells lysate pre incubated for 15 mins followed by ADP acyl phosphate probe addition and measured after 10 mins by LC-MS/MS analysis; format: subcellular
[6] = biological target: Dual specificity mitogen-activated protein kinase kinase; MEK1/2 (Homo sapiens, UniProt P36507+Q02750); assay: Inhibition of MAP2K1/MAP2K2in human HeLa cells lysate at 2 uM pre incubated for 15 mins followed by ADP acyl phosphate probe addition and measured after 10 mins by LC-MS/MS analysis relative to control; format: subcellular; conditions: time 25.0 min
[7] = biological target: T1, Serine/threonine-protein kinase TAO2 (Homo sapiens) (UniProt Q9UL54); assay: Inhibition of TAO2 in human HeLa cells lysate at 50 uM pre incubated for 15 mins followed by ATP acyl phosphate probe addition and measured after 10 mins by LC-MS/MS analysis relative to control; format: subcellular; conditions: time 25.0 min
T1 sequence (whole entry): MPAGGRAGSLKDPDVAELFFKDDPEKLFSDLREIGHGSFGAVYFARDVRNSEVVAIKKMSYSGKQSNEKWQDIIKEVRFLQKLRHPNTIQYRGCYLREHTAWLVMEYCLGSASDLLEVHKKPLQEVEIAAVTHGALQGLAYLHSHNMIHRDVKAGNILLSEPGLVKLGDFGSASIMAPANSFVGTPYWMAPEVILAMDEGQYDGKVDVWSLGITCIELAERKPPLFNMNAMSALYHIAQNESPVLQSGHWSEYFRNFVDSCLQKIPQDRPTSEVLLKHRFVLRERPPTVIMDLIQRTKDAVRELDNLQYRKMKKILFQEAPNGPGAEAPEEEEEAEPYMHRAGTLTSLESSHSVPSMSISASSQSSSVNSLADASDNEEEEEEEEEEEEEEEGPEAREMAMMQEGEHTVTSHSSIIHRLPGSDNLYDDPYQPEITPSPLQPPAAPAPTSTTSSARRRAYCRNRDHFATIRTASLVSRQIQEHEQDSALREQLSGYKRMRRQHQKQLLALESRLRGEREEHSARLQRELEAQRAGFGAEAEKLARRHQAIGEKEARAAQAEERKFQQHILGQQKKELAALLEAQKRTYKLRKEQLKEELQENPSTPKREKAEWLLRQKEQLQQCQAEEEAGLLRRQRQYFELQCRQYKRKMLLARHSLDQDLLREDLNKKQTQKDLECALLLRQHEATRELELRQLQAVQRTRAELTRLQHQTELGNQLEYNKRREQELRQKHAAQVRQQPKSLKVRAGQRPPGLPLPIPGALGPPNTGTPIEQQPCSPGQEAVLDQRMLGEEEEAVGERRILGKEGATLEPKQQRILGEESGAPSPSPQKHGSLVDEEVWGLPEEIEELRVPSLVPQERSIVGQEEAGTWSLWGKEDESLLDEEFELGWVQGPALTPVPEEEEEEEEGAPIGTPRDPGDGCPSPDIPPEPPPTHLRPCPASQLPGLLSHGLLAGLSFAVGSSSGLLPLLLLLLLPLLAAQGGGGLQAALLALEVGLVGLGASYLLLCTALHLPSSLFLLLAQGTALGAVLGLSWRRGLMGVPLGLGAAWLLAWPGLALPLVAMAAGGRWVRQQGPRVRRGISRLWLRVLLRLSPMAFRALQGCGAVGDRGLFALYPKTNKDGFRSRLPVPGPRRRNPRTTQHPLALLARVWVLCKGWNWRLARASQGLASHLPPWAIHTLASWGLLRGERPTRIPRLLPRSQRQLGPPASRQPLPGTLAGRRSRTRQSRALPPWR

[8] = biological target: T2, Serine/threonine-protein kinase Sgk3 (Homo sapiens) (UniProt Q96BR1); assay: Inhibition of SGK3 in human HeLa cells lysate at 10 uM pre incubated for 15 mins followed by ATP acyl phosphate probe addition and measured after 10 mins by LC-MS/MS analysis relative to control; format: subcellular; conditions: time 25.0 min
T2 sequence (whole entry): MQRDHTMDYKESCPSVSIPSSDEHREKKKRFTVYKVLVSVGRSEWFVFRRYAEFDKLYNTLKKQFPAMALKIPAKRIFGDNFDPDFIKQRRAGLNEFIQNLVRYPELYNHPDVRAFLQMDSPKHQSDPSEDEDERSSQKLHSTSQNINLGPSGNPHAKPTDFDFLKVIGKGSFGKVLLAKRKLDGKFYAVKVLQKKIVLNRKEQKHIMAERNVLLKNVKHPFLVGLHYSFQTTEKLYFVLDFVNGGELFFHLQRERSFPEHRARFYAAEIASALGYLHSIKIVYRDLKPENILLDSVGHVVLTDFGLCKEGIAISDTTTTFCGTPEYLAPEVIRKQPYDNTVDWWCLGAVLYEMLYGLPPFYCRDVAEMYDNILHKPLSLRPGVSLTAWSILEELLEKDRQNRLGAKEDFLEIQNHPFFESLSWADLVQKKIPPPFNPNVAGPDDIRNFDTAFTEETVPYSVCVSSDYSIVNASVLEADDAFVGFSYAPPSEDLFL

[9] = Inhibition of PCTAIRE2/ICK in human HeLa cells lysate pre incubated for 15 mins followed by ADP acyl phosphate probe addition and measured after 10 mins by LC-MS/MS analysis; format: subcellular
[10] = MRT in Sprague-Dawley rat at 2 mg/kg, po measured up to 8 hrs by LC-MS/MS analysis; format: ADME, organism-based; conditions: in vivo

Sequence of Epidermal growth factor receptor (P00533 whole entry): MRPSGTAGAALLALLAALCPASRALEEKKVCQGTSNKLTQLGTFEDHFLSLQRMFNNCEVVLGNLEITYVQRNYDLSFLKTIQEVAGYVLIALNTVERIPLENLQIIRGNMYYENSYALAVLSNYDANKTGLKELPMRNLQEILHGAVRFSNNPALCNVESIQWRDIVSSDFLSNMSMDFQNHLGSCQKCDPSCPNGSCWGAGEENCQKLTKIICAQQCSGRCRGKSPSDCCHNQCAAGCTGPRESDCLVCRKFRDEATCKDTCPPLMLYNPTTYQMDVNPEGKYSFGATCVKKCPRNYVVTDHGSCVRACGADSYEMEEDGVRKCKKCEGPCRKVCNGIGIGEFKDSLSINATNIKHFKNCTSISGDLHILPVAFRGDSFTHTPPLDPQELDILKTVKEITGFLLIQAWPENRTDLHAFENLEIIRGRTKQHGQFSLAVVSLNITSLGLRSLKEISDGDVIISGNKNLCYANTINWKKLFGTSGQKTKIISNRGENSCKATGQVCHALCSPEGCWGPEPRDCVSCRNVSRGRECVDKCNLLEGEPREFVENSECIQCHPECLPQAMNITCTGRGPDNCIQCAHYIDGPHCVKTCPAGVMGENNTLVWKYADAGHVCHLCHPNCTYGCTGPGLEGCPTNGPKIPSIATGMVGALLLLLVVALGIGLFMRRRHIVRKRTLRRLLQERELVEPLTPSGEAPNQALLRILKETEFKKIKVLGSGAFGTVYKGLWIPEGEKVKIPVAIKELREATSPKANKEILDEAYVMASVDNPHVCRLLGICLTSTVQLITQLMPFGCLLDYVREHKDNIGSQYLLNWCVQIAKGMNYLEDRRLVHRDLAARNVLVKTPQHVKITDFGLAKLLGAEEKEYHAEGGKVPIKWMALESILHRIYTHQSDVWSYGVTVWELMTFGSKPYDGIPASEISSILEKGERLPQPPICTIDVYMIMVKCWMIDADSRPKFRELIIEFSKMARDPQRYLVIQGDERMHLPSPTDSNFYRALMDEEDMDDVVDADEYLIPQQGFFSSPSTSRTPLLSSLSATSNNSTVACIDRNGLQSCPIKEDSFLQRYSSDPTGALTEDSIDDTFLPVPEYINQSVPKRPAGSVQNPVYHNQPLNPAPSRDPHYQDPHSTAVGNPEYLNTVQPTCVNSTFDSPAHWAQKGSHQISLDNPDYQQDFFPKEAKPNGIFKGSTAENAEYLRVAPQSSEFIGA
Sequence of Insulin receptor (P06213 28-758 limits assumed): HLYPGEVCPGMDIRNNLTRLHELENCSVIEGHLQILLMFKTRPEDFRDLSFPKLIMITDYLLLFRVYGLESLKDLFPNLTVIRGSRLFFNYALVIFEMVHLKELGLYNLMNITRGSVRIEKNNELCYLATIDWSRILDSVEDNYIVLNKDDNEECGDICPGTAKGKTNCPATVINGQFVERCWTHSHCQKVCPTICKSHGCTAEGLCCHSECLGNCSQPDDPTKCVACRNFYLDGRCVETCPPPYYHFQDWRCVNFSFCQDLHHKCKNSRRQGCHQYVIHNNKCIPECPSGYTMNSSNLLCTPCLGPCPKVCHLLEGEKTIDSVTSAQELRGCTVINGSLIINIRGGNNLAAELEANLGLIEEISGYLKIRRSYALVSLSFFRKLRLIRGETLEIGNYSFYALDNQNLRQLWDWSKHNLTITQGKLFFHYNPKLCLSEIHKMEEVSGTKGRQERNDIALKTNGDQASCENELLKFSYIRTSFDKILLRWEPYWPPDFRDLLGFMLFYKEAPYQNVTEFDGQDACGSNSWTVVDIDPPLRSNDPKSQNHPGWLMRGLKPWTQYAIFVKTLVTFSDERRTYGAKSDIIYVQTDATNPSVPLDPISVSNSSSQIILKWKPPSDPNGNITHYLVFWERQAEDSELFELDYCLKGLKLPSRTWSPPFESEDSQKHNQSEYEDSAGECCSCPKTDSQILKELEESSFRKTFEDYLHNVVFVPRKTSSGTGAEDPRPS
Sequence of Insulin receptor (P06213 763-1382 limits assumed): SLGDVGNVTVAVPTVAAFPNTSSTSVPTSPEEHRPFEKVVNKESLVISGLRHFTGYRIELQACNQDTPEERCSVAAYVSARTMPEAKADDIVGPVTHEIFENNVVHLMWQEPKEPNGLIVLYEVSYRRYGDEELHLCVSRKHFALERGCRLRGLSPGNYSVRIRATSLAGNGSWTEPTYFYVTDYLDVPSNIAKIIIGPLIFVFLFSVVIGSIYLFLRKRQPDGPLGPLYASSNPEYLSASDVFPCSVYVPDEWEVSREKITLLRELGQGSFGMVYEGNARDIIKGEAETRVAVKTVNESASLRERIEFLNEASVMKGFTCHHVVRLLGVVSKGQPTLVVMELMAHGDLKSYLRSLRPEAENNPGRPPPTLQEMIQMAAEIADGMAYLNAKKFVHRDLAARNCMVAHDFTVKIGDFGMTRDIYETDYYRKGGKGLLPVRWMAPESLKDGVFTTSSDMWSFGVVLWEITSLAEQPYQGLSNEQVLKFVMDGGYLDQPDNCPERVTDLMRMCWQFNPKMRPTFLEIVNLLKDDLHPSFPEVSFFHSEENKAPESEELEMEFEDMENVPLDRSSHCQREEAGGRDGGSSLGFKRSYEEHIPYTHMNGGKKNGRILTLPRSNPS
Sequence of Serine/threonine-protein kinase ULK3 (Q6PHR2 whole entry): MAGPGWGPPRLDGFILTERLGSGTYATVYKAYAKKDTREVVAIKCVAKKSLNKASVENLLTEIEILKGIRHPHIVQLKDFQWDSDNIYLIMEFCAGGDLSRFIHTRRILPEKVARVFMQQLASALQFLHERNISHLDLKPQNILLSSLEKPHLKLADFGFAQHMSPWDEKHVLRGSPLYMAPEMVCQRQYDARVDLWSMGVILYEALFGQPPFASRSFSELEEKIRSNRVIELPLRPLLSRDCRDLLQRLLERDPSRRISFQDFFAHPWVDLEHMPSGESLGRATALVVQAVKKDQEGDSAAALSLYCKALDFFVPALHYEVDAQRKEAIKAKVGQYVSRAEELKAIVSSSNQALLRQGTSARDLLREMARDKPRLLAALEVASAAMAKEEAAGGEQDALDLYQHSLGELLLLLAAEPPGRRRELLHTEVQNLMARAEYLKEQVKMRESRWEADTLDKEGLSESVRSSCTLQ
Sequence of Ribosomal protein S6 kinase beta-2 (Q9UBS0 whole entry): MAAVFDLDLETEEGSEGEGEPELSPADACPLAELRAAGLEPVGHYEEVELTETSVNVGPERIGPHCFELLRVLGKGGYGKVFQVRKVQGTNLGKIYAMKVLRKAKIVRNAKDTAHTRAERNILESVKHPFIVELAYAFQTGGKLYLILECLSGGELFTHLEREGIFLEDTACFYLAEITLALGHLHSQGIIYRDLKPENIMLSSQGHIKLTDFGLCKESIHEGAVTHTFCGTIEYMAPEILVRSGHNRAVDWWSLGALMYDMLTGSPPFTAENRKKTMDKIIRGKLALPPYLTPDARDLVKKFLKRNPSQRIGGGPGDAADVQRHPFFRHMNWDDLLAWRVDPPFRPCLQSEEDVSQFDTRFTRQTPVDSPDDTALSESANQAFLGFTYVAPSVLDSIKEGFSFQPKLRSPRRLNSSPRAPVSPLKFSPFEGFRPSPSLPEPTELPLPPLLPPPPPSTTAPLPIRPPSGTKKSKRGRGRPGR
Sequence of Dual specificity mitogen-activated protein kinase kinase; MEK1/2 (P36507 whole entry, looked up): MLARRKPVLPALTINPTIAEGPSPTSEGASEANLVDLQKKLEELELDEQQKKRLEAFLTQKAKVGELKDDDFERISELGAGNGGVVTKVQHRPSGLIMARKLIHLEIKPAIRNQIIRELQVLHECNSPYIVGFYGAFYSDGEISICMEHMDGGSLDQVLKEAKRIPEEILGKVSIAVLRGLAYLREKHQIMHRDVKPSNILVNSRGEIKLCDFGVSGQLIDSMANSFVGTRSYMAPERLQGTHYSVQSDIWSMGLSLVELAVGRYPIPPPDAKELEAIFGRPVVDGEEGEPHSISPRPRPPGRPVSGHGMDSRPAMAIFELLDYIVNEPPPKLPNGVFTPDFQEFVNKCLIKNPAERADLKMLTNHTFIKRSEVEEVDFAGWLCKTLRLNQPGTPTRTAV
Sequence of Dual specificity mitogen-activated protein kinase kinase; MEK1/2 (Q02750 whole entry, looked up): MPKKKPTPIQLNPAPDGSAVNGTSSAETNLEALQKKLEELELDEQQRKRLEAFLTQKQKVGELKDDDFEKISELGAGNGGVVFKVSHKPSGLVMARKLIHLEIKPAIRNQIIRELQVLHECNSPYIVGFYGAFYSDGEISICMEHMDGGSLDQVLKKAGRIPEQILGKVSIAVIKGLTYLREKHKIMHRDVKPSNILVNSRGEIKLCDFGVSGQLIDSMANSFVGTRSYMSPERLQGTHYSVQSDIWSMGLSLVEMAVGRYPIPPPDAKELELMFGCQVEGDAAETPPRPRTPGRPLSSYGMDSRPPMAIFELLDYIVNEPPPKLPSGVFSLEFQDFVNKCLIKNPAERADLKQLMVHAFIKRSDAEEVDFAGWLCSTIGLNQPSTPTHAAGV
Sequence of Cyclin-dependent kinase 9 (P50750 whole entry, the tested form may be a part): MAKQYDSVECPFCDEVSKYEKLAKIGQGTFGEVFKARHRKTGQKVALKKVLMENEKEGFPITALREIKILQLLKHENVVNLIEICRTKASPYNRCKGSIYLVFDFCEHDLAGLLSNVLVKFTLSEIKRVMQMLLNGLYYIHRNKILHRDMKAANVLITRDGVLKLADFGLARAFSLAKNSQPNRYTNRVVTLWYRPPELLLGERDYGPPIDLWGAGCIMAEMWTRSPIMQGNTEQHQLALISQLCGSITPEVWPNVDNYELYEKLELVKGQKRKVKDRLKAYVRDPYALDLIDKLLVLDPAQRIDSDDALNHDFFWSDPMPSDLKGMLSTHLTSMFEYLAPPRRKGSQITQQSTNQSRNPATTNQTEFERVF

CCOc1cc(N2CCC(O)CC2)ccc1Nc1ncc2c(n1)N(C)c1ccccc1C(=O)N2C
inhibition at 10 µM [1]: -8.1% | inhibition (Insulin receptor): -8% | IC50 [2]: > 50 µM | inhibition [3]: 1.9% | inhibition [4]: 11.6% | IC50 [5]: > 50 µM | inhibition [6]: 0.6% | inhibition [7]: 6.6% | inhibition [8]: 4.4% | IC50 [9]: > 50 µM | MRT [10]: 4.8 h

Source: ChEMBL document CHEMBL5661979, “Pharmacological inhibition of BMK1 suppresses tumor growth through promyelocytic leukemia protein” (Cancer Cell, 2010)
